experiment: not given; type: in vitro ADME; conditions: 24 h, solution in 70% ethanol, pig skin
Outline: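 Pig abdominal skin in Franz cells with 8 cm3 PBS (pH 7.4) acceptor at 37.0 ± 0.5 °C, stirred 400 rpm. Donor: 1 cm3 of about 5% solution (about 0.05 g cm−3) in 70% ethanol, stoppered. Acceptor sampled (0.3 cm3, buffer replaced) at 0.5–24 h and assayed by HPLC. Jss is the slope of cumulative mass versus time, and lag time is the x-intercept. Kp, D and Km are calculated from these. Mean ± SD, ANOVA/Tukey.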

Row | Molecule | CUM – cumulative permeation mass [μg cm^−2] | Q – the percentage of the applied dose after 24 h [%]
1 | CC(C)Cc1ccc(C(C)C(=O)O)cc1.CCCOC(=O)[C@@H](N)Cc1ccccc1 [[PheOPr][IBU], L-phenylalanine propyl ester ibuprofenate] | 454.86 | 15.80
2 | CC(C)Cc1ccc(C(C)C(=O)O)cc1 (racemic) [[IBU], (R,S)-Ibuprofen, reference compound] | 133.35 | 9.33
3 | CC(C)Cc1ccc(C(C)C(=O)O)cc1.CCCOC(=O)[C@@H](N)Cc1c[nH]c2ccccc12 [[TrpOPr][IBU], L-tryptophan propyl ester ibuprofenate] | 319.22 | 12.42
4 | CC(C)Cc1ccc(C(C)C(=O)O)cc1.CCCOC(=O)[C@@H](N)Cc1ccc(O)cc1 [[TyrOPr][IBU], L-tyrosine propyl ester ibuprofenate] | 284.27 | 9.51
5 | L-histidine propyl ester bis(ibuprofenate) [[HisOPr][IBU]] | 335.13 | 7.90

same assay, conditions: from ethanol solution, pig skin

Row | Molecule | steady-state flux (JSS) [μg IBU per cm^2 h]
6 | CC(C)Cc1ccc(C(C)C(=O)O)cc1.CCCOC(=O)[C@@H](N)Cc1ccccc1 [[PheOPr][IBU], L-phenylalanine propyl ester ibuprofenate] | 28.01
7 | CC(C)Cc1ccc(C(C)C(=O)O)cc1 (racemic) [[IBU], (R,S)-Ibuprofen, reference compound] | 25.87
8 | L-histidine propyl ester bis(ibuprofenate) [[HisOPr][IBU]] | 21.33

same assay, conditions: solution in 70% ethanol, pig skin

Row | Molecule | J SS – steady-state flux [μg cm^−2] | K P – permeability coefficient [×10⁻⁶ cm/s] | K m – skin partition coefficient | L T – lag time [min]
9 | CC(C)Cc1ccc(C(C)C(=O)O)cc1.CCCOC(=O)[C@@H](N)Cc1ccccc1 [[PheOPr][IBU], L-phenylalanine propyl ester ibuprofenate] | 28.01 | 5446.1 | 0.200 | 1.705
10 | CC(C)Cc1ccc(C(C)C(=O)O)cc1 (racemic) [[IBU], (R,S)-Ibuprofen, reference compound] | 25.87 | – | 0.281 | 2.582
11 | CC(C)Cc1ccc(C(C)C(=O)O)cc1.CCCOC(=O)[C@@H](N)Cc1c[nH]c2ccccc12 [[TrpOPr][IBU], L-tryptophan propyl ester ibuprofenate] | 22.72 | 4418.6 | 0.208 | 2.179
12 | CC(C)Cc1ccc(C(C)C(=O)O)cc1.CCCOC(=O)[C@@H](N)Cc1ccc(O)cc1 [[TyrOPr][IBU], L-tyrosine propyl ester ibuprofenate] | 25.57 | 4971.7 | 0.229 | 2.133
13 | L-histidine propyl ester bis(ibuprofenate) [[HisOPr][IBU]] | 21.33 | 4143.9 | 0.192 | 2.141

experiment: Thermogravimetric analysis; type: physicochemical; conditions: compound, TG
Outline: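 About 5 mg samples were heated from 25 to 1000 °C on a thermobalance under nitrogen (10 ml min−1) and under air (25 ml min−1). Onset decomposition temperature was read from TG curves and maximum decomposition temperature from DTG curves.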

Row | Molecule | T max (maximum decomposition temperature) [°C] | T onset (the onset of the thermal degradation) [°C]
14 | CC(C)Cc1ccc(C(C)C(=O)O)cc1.CCCOC(=O)[C@@H](N)Cc1c[nH]c2ccccc12 [[TrpOPr][IBU], L-tryptophan propyl ester ibuprofenate] | 219.3 | –
15 | CC(C)Cc1ccc(C(C)C(=O)O)cc1.CCCOC(=O)[C@@H](N)Cc1ccc(O)cc1 [[TyrOPr][IBU], L-tyrosine propyl ester ibuprofenate] | 209.4 | 148.1
16 | L-histidine propyl ester bis(ibuprofenate) [[HisOPr][IBU]] | 212.5 | 157.5

experiment: Tack; type: physicochemical; conditions: transdermal patch (cross-linked adhesive film containing the active ingredient)
Outline: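 Tested with a tensile testing machine per AFERA 4015. The patch has an acrylate copolymer adhesive matrix with the active substance added as an ethyl acetate solution, dosed on the basis of 200 mg per 140 cm2. It was coated at 250 μm on polyester film and cross-linked by UV after 10 min at 110 °C.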

Row | Molecule | Tack [N]
17 | CC(C)Cc1ccc(C(C)C(=O)[O-])cc1.[Na+] (stereo not drawn) [[IBU][Na], sodium ibuprofenate] | 0.05

experiment: not given; type: in vitro ADME, pig; conditions: from transdermal patch

Row | Molecule | delay time (lag time)
18 | CC(C)Cc1ccc(C(C)C(=O)O)cc1.CCCOC(=O)[C@@H](N)Cc1ccccc1 [[PheOPr][IBU], L-phenylalanine propyl ester ibuprofenate] | about 1 h

experiment: Accumulation in the skin after 24 h penetration; type: in vitro ADME, pig; conditions: after 24 h of penetration from solution, porcine skin
Outline: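 Franz diffusion cells with porcine abdominal skin, PBS (pH 7.4) acceptor at 37.0 ± 0.5 °C. After 24 h penetration the skin was removed, rinsed in PBS pH 7.4, dried at room temperature, weighed, cut to the 1 cm2 diffusion area and minced. It was then extracted in methanol for 24 h at 4 °C, homogenized 3 min and centrifuged at 3500 rpm for 5 min. Supernatant was assayed by HPLC, expressed as μg IBU per g skin.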

Row | Molecule | accumulation in the skin [μg IBU per g skin]
19 | CC(C)Cc1ccc(C(C)C(=O)O)cc1.CCCOC(=O)[C@@H](N)Cc1ccccc1 [[PheOPr][IBU], L-phenylalanine propyl ester ibuprofenate] | 602.86 ± 76.98
20 | CC(C)Cc1ccc(C(C)C(=O)O)cc1 (racemic) [[IBU], (R,S)-Ibuprofen, reference compound] | 725.49 ± 164.6184
21 | CC(C)Cc1ccc(C(C)C(=O)O)cc1.CCCOC(=O)[C@@H](N)Cc1c[nH]c2ccccc12 [[TrpOPr][IBU], L-tryptophan propyl ester ibuprofenate] | 595.41 ± 76.32
22 | CC(C)Cc1ccc(C(C)C(=O)O)cc1.CCCOC(=O)[C@@H](N)Cc1ccc(O)cc1 [[TyrOPr][IBU], L-tyrosine propyl ester ibuprofenate] | 609.35 ± 106.07

experiment: not given; conditions: compound, TG; cited from earlier work

Row | Molecule | T max (maximum decomposition temperature) [°C] | T onset (the onset of the thermal degradation) [°C]
23 | CC(C)Cc1ccc(C(C)C(=O)O)cc1.CCCOC(=O)[C@@H](N)Cc1ccccc1 [[PheOPr][IBU], L-phenylalanine propyl ester ibuprofenate] | 210.4 | 157.0
24 | CC(C)Cc1ccc(C(C)C(=O)O)cc1 (racemic) [[IBU], (R,S)-Ibuprofen, reference compound] | 218.7 | 189.8

experiment: n-octanol/water partition coefficient, shake flask method; type: physicochemical; conditions: n-octanol–water, 25 °C
Outline: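 10 mg of compound was shaken with 5 ml n-octanol-saturated water and 5 ml water-saturated n-octanol, stirred 3 h at 25 °C, and the layers were separated. Aqueous concentration was measured by HPLC. Octanol-layer concentration was taken as total minus aqueous. log P = log C0 − log Cw.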

Row | Molecule | log P
25 | CC(C)Cc1ccc(C(C)C(=O)O)cc1.CCCOC(=O)[C@@H](N)Cc1ccccc1 [[PheOPr][IBU], L-phenylalanine propyl ester ibuprofenate] | +1.021
26 | CC(C)Cc1ccc(C(C)C(=O)O)cc1.CCCOC(=O)[C@@H](N)Cc1c[nH]c2ccccc12 [[TrpOPr][IBU], L-tryptophan propyl ester ibuprofenate] | +1.044
27 | CC(C)Cc1ccc(C(C)C(=O)O)cc1.CCCOC(=O)[C@@H](N)Cc1ccc(O)cc1 [[TyrOPr][IBU], L-tyrosine propyl ester ibuprofenate] | +1.055
28 | L-histidine propyl ester bis(ibuprofenate) [[HisOPr][IBU]] | +0.963

experiment: Solubility in water; type: physicochemical; conditions: 25 °C, 24 h

Row | Molecule | Solubility in water [g dm^−3] | Solubility in water (as ibuprofen) [g IBU per dm^3]
29 | CC(C)Cc1ccc(C(C)C(=O)O)cc1.CCCOC(=O)[C@@H](N)Cc1ccccc1 [[PheOPr][IBU], L-phenylalanine propyl ester ibuprofenate] | 9.481 ± 0.066 | 4.596 ± 0.161
30 | CC(C)Cc1ccc(C(C)C(=O)O)cc1.CCCOC(=O)[C@@H](N)Cc1c[nH]c2ccccc12 [[TrpOPr][IBU], L-tryptophan propyl ester ibuprofenate] | 9.396 ± 0.027 | 4.577 ± 0.037
31 | CC(C)Cc1ccc(C(C)C(=O)O)cc1.CCCOC(=O)[C@@H](N)Cc1ccc(O)cc1 [[TyrOPr][IBU], L-tyrosine propyl ester ibuprofenate] | 8.569 ± 0.022 | 4.188 ± 0.065

Source: publication PMC9748978 (RSC Advances, 2022)
